ALR inh – inhibitors of human ALR sulfhydryl oxidase, primary screen, biochemical, H2O2 detection, HRP-luminol luminescence, single point; inhibition, % (test concentration not listed); purified ALR, DTT oxidation; AID 485317, 2010; 290,000 tested, 3.8% active; FAD-linked sulfhydryl oxidase ALR (Homo sapiens), P55789;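 active = mean replicate inhibition above about 79%, with every replicate also reaching it, limit read from the data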
Target sequence (P55789 whole entry, looked up): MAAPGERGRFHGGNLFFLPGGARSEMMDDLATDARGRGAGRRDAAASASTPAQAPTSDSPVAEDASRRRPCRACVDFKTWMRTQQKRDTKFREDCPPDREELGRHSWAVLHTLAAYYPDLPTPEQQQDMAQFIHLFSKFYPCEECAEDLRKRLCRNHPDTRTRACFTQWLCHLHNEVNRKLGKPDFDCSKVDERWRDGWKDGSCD
EBNA-1 inhibitor – EBNA-1 DNA-binding inhibitors, primary screen, biochemical, fluorescence polarization | inhibition, % at 14.8 µM | 300,000 tested, 0.34% active | AID 1950, 2009; in the data active = inhibition above about 28%
NS3 helicase inh – inhibitors of HCV NS3 helicase, primary screen, biochemical, Cy5 molecular beacon fluorescence; inhibition, % at 10.9 µM; AID 1800, 2009; 290,000 tested, 0.56% active; NS3 helicase DNA unwinding;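 active = inhibition above the mean of all tested compounds plus 3 SD, set per campaign, cut at about 35% in these data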;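 note: 0% = DMSO wells and 100% = thioflavine S control wells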
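assay system = NS3 helicase fragment of HCV | buffer or medium = MOPS pH 6.5, MgCl2, DTT, Tween20, BSA | timing = 60 min unwinding reaction at 25 °C after ATP addition | signal = Cy5 beacon fluorescence read at start and 1 h | read-out basis = % inhibition of unwinding | control set = low DMSO, high thioflavine S at 110 µM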
ZTA counter – ZTA (EBV) inhibition in EBNA-1 counter-screen; P03206; ZTA-DNA binding, fluorescence polarization; inhibition, % at 11 µM; 320,000 tested, 0.15% active; AID 2234; in the data active = inhibition above about 33%
Target sequence (P03206 whole entry, looked up): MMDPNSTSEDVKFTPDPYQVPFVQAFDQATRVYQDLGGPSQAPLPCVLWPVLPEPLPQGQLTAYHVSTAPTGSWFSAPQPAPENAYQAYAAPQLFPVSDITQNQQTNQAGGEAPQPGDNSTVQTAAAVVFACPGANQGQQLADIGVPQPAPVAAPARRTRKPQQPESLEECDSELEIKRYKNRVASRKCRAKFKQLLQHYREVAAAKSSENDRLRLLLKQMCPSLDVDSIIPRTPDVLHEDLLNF
HCV core dimer – inhibitors of HCV core protein dimerization, primary screen, biochemical, TR-FRET, high-throughput. TR-FRET GST/Flag-core106 dimerization, 1536-well. inhibition, % at 5 µM. 300,000 tested, 0.33% active. AID 1899, 2009;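 active = inhibition above the mean of all tested compounds plus 3 SD, set per screening campaign, cut at about 45% in these data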
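Material: Tagged HCV core106 pair (GST and Flag) | Amount: GST-core106 13.5 nM, Flag-core106 17 nM | Medium: KF-containing HEPES buffer, pH 7.45, DTT, CHAPS, BSA | Reagent: Eu donor and XL665 acceptor anti-tag antibodies | Schedule: 4 h at 22.5 °C | Technique: Time-resolved FRET, ex 340 nm, em 617 and 671 nm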
M18AAP inhibitor – PfM18AAP inhibitors, malaria aminopeptidase, primary screen, biochemical, QFRET, recombinant enzyme; AID 1822, 2009; M18 aspartyl aminopeptidase (Plasmodium falciparum 3D7); H-Glu-NHMec fluorogenic cleavage; 290,000 tested, 1.2% active; inhibition, % at 7.35 µM;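 active = inhibition above the campaign mean inhibition over all tested compounds plus 3 SD, cut at about 28% in these data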;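 note: 0% = plate median of test compound wells and 100% = 2 mM ZnCl2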
ZTA inh confirm – EBV Zta binding to ZRE DNA, inhibitors, confirmation, biochemical, fluorescence polarization, triplicate | 320 tested, 30% active | AID 2361, 2010 | shares compounds with ZTA counter | inhibition, % at 11.1 µM;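 active = mean inhibition across triplicate runs above the hit threshold derived for the original primary screen, cut at about 33% in these data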;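 note: 0% = Zta with DMSO and 100% = wells lacking Zta protein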
EBNA-1 counter – EBNA-1 DNA-binding inhibition, counter-screen for ZTA inhibitor project, biochemical, fluorescence polarization | shares compounds with ZTA counter | inhibition, % at 14.8 µM | 320 tested, under 10 active; call rule not given here
Active calls of the source: *; x = not tested or not shown; ! = not confirmed by another sample. Only some compounds are listed: those with a hit (about 5.2% of all), similar ones and a draw of the others.

SMILES	ALR inh	EBNA-1 inhibitor	NS3 helicase inh	ZTA counter	HCV core dimer	M18AAP inhibitor	ZTA inh confirm	EBNA-1 counter
OCCN(CCO)CC(O)Cn1c2ccccc2c2ccccc21 (centres undefined)	-13	-4	-14	61*	5	-6	9	7
C#CCOCCOCCOCCNc1nc(N2CCN(C(=O)CCCCCCCCCCNC(=O)Cn3cc(CCCCCN)nn3)CC2)nc(N2CCN(C(=O)CCCCCCCCCCNC(=O)[C@H](CO)n3cc(CCCCCN)nn3)CC2)n1	-10	6	x	50*	-13	x	36*	-9
COc1ccccc1-c1noc2ncnc(Nc3ccc4c(c3)OCO4)c12	-1	10	4	3	0	5	x	x
FC(F)(F)c1cccc(N2CCC(N=CN3CCCCCC3)=N2)c1	51	5	17	-6	-22	-1	x	x
N#C/C(=C\c1ccccc1[N+](=O)[O-])C(=O)NC1CCCCC1	19	-6	2	-19	-1	-1	x	x
CN(CC(=O)Nc1ccncc1)S(=O)(=O)c1ccc(Br)cc1	-4	6	-5	-5	4	3	x	x
COc1cccc2c1C(=O)c1c(O)c3c(c(O)c1C2=O)C[C@@](O)(C(=O)CO)C[C@@H]3O[C@H]1C[C@H](N)[C@@H](O)[C@H](C)O1	-20	20	x	72*	-23	x	106*	12
C=CCOc1ccc(/C=C2\SC(=S)N(N3CCOCC3)C2=O)cc1	17	1	-6	41*	4	2	3	-2
O=C(O)c1ccc(S(=O)(=O)/N=C2\C=C(Nc3ccccc3F)C(=O)c3ccccc32)cc1	70	2	13	62*	15	12	69*	11
CN(C)CCOc1ccccc1-c1ccccc1	x	4	-1	37*	15	16	-12	-7
CCn1c(N2CCN(S(=O)(=O)c3ccccc3)CC2)nc2ccccc21	-9	-2	3	-34	-8	-5	x	x
Cn1c(SCC(=O)N2CCN(c3ccccc3)CC2)nnc1-c1ccncc1	39	-9	-3	38*	-1	0	-1	4
CCOC(=O)C(Cc1ccccc1)C(=O)Nc1cccc(C)c1 (centres undefined)	x	-5	-1	7	1	2	x	x
CCNc1c([N+](=O)[O-])c(=O)oc2ccccc12	2	4	3	35*	0	-2	-9	-4
O=C(NNC(=S)Nc1cccc(Cl)c1)c1ccccc1OC(F)F	x	-2	11	5	-4	-8	x	x
O=C(Nc1ccnn1C1CCN(C(=O)c2cccc(Cl)c2)CC1)C1CCOC1 (centres undefined)	-1	5	10	-6	2	0	x	x
COc1ccc(-n2nnc3c(=O)n(CC(=O)N4CCCc5ccccc54)cnc32)cc1	-7	15	-3	36*	6	-3	3	-8
CCCn1nc(NS(=O)(=O)c2cccc3nonc23)c2cc3cc(C)ccc3nc21	37	-4	17	-10	2	4	x	x
CCN(CC)CCOC(=O)c1ccc(N/C=C(/C#N)c2nc(-c3ccc(OC)cc3)cs2)cc1	-8	8	-30	47*	5	-2	22	-8
CCCN1CCN(C(=O)c2oc3ccccc3c2NC(=O)COc2ccc(OC)cc2)CC1	1	6	-10	9	5	1	x	x
O=C(Cn1cc2c(n1)CCCC2)NC1CCCCCC1	2	-3	-4	-5	1	-5	x	x
Cc1ccc(-n2[nH]c(C)c(C=Nc3ccc4[nH]c(=O)[nH]c4c3)c2=O)cc1C	92*	-7	-10	52*	-4	-31	14	-2
CCOC(=O)CSc1nc2ccc(NC(C)=O)cc2s1	34	14	1	-2	2	9	x	x
Cc1ccc(NC(=O)CCc2nnc(SCC(=O)Nc3ccccc3C)n2C)cc1Cl	-2	-14	-4	69*	4	1	6	-1
COc1cc(OC)cc(-c2c(C#Cc3ccsc3)c3cc(-c4ccc(C(N)=O)cc4)ccc3n2C)c1	-3	x	x	40*	x	x	22	25
SMILES	ALR inh	EBNA-1 inhibitor	NS3 helicase inh	ZTA counter	HCV core dimer	M18AAP inhibitor	ZTA inh confirm	EBNA-1 counter
CC(C)c1nnc(SCC(=O)Nc2ccc3c(c2)OCCO3)n1C	-3	10	10	-24	-14	3	x	x
COc1cc(/C=C/c2[nH]c(=O)[nH]c(=O)c2[N+](=O)[O-])cc([N+](=O)[O-])c1O	4	-2	21	36*	-2	19	55*	-8
CSc1nnc(-c2ccc(S(=O)(=O)N3CCCCC3)cc2)o1	-5	-3	5	-20	-13	-4	x	x
COc1ccc(S(=O)(=O)/N=C2\C=C(Nc3ccc(O)cc3)C(=O)c3ccccc32)cc1	x	-7	-17	35*	-22	18	31	-10
NNc1nc(Nc2ccccc2)nc(Nc2ccccc2)n1	-4	-4	-77	5	3	11	x	x
Cn1nc(C(=O)N2CCC(C(N)=O)CC2)c2c1-c1ccccc1SC2	x	-11	7	2	-14	8	x	x
N/C(=N\OC(=O)COc1ccc(Br)cc1Cl)c1ccccn1	x	-13	-6	74*	-2	11	6	-10
CCn1c(CSc2nccn2C)nc2cc(C(=O)O)ccc21	98*	4	18	38*	-5	13	28	16
Cc1nn(CC(=O)Nc2ccc(C(=O)N3CCCCC3)cc2)c(=O)c2ccccc12	-8	-2	0	35*	0	5	-17	-6
CC1CCCN(S(=O)(=O)c2cccc(C(=O)NCC3CCCO3)c2)C1 (centres undefined)	-17	x	x	x	x	x	x	x
CC(C)CN1CCC(=O)N(CCN=[N+]=[N-])CC1	0	6	-1	-1	-9	5	x	x
CCOC(=O)/C=c1\s/c(=C\c2ccc(-c3ccccc3)cc2)c(=O)n1CC(=O)NCc1ccc2c(c1)OCO2	-5	6	6	-5	28	4	x	x
CC1(C)CC(=O)C=C(c2ccc(-c3ccccc3)cc2)C1	5	x	x	48*	x	x	30	9

Screening results (PubChem BioAssay)
